Assays:
Mus musculus [1] = assay: Effect on cholesterol from CF1 male mice after 16 days at a dose of 40 (mg/kg/day); format: functional
Method in brief: (§1)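 CF1 male mice dosed ip for 16 days at 10–60 (mg/kg)/day; liver taken and 10% homogenate made in 0.25 M sucrose + 0.001 M EDTA; aliquot extracted by Folch and Bligh–Dyer methods, mg lipid weighed, cholesterol measured by Liebermann–Burchard method; n = 6; % of 1% CMC control.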

Mus musculus [2] = assay: Effect on mg of lipid from CF1 male mice after 16 days at a dose of 10 (mg/kg/day); format: functional; method in brief: as §1
Mus musculus [3] = assay: Effect on mg of lipid from CF1 male mice after 16 days at a dose of 40 (mg/kg/day); format: functional; method in brief: as §1
Mus musculus [4] = species: Mus musculus; assay: In vitro effect on CF1 male mouse on Mitochondrial citrate exchange; format: functional
Method in brief: (§2)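 In vitro test on 10% CF₁ male mouse liver homogenate (0.25 M sucrose, 0.001 M EDTA) with 2.5 μmol test drug. Assays: acetyl-CoA synthetase and citrate lyase as hydroxamate at 540 nm, 30 min, 37 °C; citrate exchange from [¹⁴C]citrate-loaded mitochondria after 10 min with drug; side-chain oxidation by ¹⁴CO₂ from [26-¹⁴C]cholesterol, 18 h, 37 °C; acetyl-CoA carboxylase by [¹⁴C]bicarbonate fixation after 30 min polymerization then 30 min at 37 °C.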

Mus musculus [5] = assay: Effect on phospholipids from CF1 male mice after 16 days at a dose of 20 (mg/kg/day); format: functional
Method in brief: (§3)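 Dosing was ip in CF₁ male mice (~25 g) for 16 days, with compound suspended in 1% carboxymethylcellulose. Liver was then taken and homogenised to 10% in 0.25 M sucrose with 0.001 M EDTA. Lipid was extracted from a 2 mL aliquot by the Folch and Bligh–Dyer methods and total mg of lipid was weighed. Cholesterol (Liebermann–Burchard), triglycerides (kit), neutral lipids and phospholipids were then measured; N = 6; reported as % of vehicle control.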

Mus musculus [6] = assay: Effect on phospholipids from CF1 male mice after 16 days at a dose of 40 (mg/kg/day); format: functional; method in brief: as §3
Mus musculus [7] = assay: Effect on phospholipids from CF1 male mice after 16 days at a dose of 60 (mg/kg/day); format: functional; method in brief: as §3
Mus musculus [8] = assay: Effect on Serum cholesterol levels on CF1 male mice at a dose of 20 (mg/kg)/day after 9 days; format: functional
Method in brief: (§4)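 CF1 male mice (~25 g), drug suspended in 1% carboxymethylcellulose in water, given ip daily for 16 days; n = 6; vehicle control. Tail-vein blood on days 9 and 16, serum cholesterol by modified Liebermann–Burchard reaction; day-14 serum triglyceride by commercial kit; expressed as % control.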

Mus musculus [9] = assay: Effect on Serum cholesterol levels on CF1 male mice at a dose of 25 (mg/kg)/day after 9 days; format: functional; method in brief: as §4
Mus musculus [10] = species: Mus musculus; assay: Effect on Serum cholesterol levels on Hyperlipidemic induced mice After 2-week diet; format: functional
Method in brief: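 Mice fed atherogenic diet for 2 weeks to raise serum lipids, then given drug at 20 (mg/kg)/day ip for a further 2 weeks; serum cholesterol and triglyceride measured after the diet and after 14 days dosing; n = 6; compared with 1% CMC and diet-only controls; % control.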

Mus musculus [11] = assay: Effect on Serum triglceride levels on CF1 male mice at a dose of 20 (mg/kg)/day after 14 days; format: functional; method in brief: as §4
Mus musculus [12] = assay: Effect on Serum triglceride levels on CF1 male mice at a dose of 25 (mg/kg)/day after 14 days; format: functional; method in brief: as §4
Mus musculus [13] = assay: Effect on Serum triglceride levels on CF1 male mice at a dose of 50 (mg/kg)/day after 14 days; format: functional; method in brief: as §4
Mus musculus [14] = assay: Effect on cholesterol from CF1 male mice after 16 days at a dose of 20 (mg/kg/day); format: functional; method in brief: as §1
Mus musculus [15] = assay: In vitro effect on CF1 male mouse onAc-CoA carboxylase after 16 days at a dose of 40 (mg/kg)/day; format: functional; conditions: in the assay text read “In vivo” for “In vitro”
Method in brief: (§5)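 Mice (CF1 males) given agent ip daily for 16 days in 1% carboxymethylcellulose; liver 10% homogenate in 0.25 M sucrose + 0.001 M EDTA. Acetyl-CoA carboxylase first polymerized 30 min at 37 °C, then incubated 30 min at 37 °C with sodium [14C]bicarbonate (41.0 mCi/mmol); incorporated label counted. Activity as % of vehicle control; N = 6.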

Mus musculus [16] = assay: In vitro effect on CF1 male mouse onAc-CoA carboxylase after 16 days at a dose of 60 (mg/kg)/day; format: functional; method in brief: as §5
Mus musculus [17] = assay: In vitro effect on CF1 male mouse on Ac-CoA synthetase after 16 days at a dose of 20 (mg/kg)/day; format: functional
Method in brief: (§6)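 In vivo enzyme study. CF₁ male mice were dosed ip for 16 days in 1% CMC, and liver was homogenised to 10% in 0.25 M sucrose with 0.001 M EDTA. Enzymes assayed: acetyl-CoA synthetase as hydroxamate at 540 nm after 30 min at 37 °C; HMG CoA reductase with [1-¹⁴C]acetate in 9000g supernatant for 60 min at 37 °C; fatty acid synthetase with [2-¹⁴C]malonyl-CoA; acyltransferase with [³H]glycerol 3-phosphate and microsomes for 10 min; phosphatidate phosphohydrolase as released phosphate at 820 nm after 30 min. N = 6; reported as % control.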

Mus musculus [18] = assay: In vitro effect on CF1 male mouse on Ac-CoA synthetase after 16 days at a dose of 40 (mg/kg)/day; format: functional; method in brief: as §6
Mus musculus [19] = species: Mus musculus; assay: In vitro effect on CF1 male mouse on HMGCoA reductase; format: functional
Mus musculus [20] = assay: In vitro effect on CF1 male mouse on HMGCoA reductase after 16 days at a dose of 20 (mg/kg)/day; format: functional; method in brief: as §6
Mus musculus [21] = species: Mus musculus; assay: In vitro effect on CF1 male mouse on Ac-CoA synthetase; format: functional; method in brief: as §2
Rattus norvegicus [22] = assay: Effect on low density neutral lipids Holtzman rats after 14 days administration; format: functional
Method in brief: (§7)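 Holtzman male rats (~400 g) given drug at 20 (mg/kg)/day for 14 days; on day 14 blood taken from the abdominal aorta and serum separated by centrifugation at 3500 rpm; lipid and protein content of the lipoprotein fractions measured.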

Rattus norvegicus [23] = assay: Effect on very low density Triglycerides Holtzman rats after 14 days administration; format: functional
Method in brief: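 Holtzman male rats (~400 g) received drug at 20 (mg/kg)/day for 14 days. On day 14, blood was collected from the abdominal aorta and serum was separated by centrifugation at 3500 rpm. Lipid content of the lipoprotein fractions was then determined.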

Rattus norvegicus [24] = assay: Effect on Chylomicrons of Protein Holtzman rats after 14 days administration; format: functional; method in brief: as §7
Rattus norvegicus [25] = assay: Effect on Chylomicrons of neutral lipids Holtzman rats after 14 days administration; format: functional; method in brief: as §7
Rattus norvegicus [26] = assay: Effect on Serum cholesterol levels on Holtzman rats at a dose of 10 (mg/kg)/day after 9 days; format: functional
Method in brief: (§8)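 Holtzman male rats (~200 g) dosed orally by intubation needle daily for 16 days, drug suspended in 1% carboxymethylcellulose; n = 6; vehicle control. Tail-vein serum cholesterol on days 9 and 16 by modified Liebermann–Burchard reaction; day-14 serum triglyceride by commercial kit; % control.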

Rattus norvegicus [27] = assay: Effect on Serum cholesterol levels on Holtzman rats at a dose of 30 (mg/kg)/day after 9 days; format: functional; method in brief: as §8
Mus musculus [28] = assay: Effect on Serum cholesterol levels on CF1 male mice at a dose of 100 (mg/kg)/day after 16 days; format: functional; method in brief: as §4
Mus musculus [29] = assay: In vivo effect on CF1 male mouse on Lipid content after 16 days at a dose of 40 (mg/kg)/day

Structure (SMILES): CC(=O)c1ccccc1N1C(=O)c2ccccc2C1=O
- Control (Mus musculus [1]): 71%
- Control (Mus musculus [2]): 84%
- Control (Mus musculus [3]): 80%
- Control (Mus musculus [4]): 76%
- Control (Mus musculus [5]): 163%
- Control (Mus musculus [6]): 143%
- Control (Mus musculus [7]): 86%
- Control (Mus musculus [8]): 89%
- Control (Mus musculus [9]): 74%
- Control (Mus musculus [10]): 289%
- Control (Mus musculus [11]): 56%
- Control (Mus musculus [12]): 61%
- Control (Mus musculus [13]): 53%
- Control (Mus musculus [14]): 73%
- Control (Mus musculus [15]): 48%
- Control (Mus musculus [16]): 57%
- Control (Mus musculus [17]): 46%
- Control (Mus musculus [18]): 59%
- Control (Mus musculus [19]): 91%
- Control (Mus musculus [20]): 81%
- Control (Mus musculus [21]): 63%
- Control (Rattus norvegicus [22]): 49%
- Control (Rattus norvegicus [23]): 46%
- Control (Rattus norvegicus [24]): 91%
- Control (Rattus norvegicus [25]): 50%
- Control (Rattus norvegicus [26]): 66%
- Control (Rattus norvegicus [27]): 76%
- Control (Mus musculus [28]): 26%
- Control (Mus musculus [29]): 80%
